Measured values taken from PMC8463927 (Journal of Advanced Research, 2021).

Key:
[1] = molecular target: PDE4D catalytic domain (Homo sapiens, UniProt Q08499); experiment: PDEs enzyme assay; assay type: biochemical
Summary of the method: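 Purified PDE4D catalytic domain. Activity was read as hydrolysis of [³H]-cAMP to [³H]-AMP by scintillation proximity assay.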

[2] = molecular target: T1, PDK1 (Homo sapiens, UniProt O15530); experiment: PDK1 kinase assay; assay type: biochemical; settings: compared with GSK2334470
T1 sequence (O15530 1-556): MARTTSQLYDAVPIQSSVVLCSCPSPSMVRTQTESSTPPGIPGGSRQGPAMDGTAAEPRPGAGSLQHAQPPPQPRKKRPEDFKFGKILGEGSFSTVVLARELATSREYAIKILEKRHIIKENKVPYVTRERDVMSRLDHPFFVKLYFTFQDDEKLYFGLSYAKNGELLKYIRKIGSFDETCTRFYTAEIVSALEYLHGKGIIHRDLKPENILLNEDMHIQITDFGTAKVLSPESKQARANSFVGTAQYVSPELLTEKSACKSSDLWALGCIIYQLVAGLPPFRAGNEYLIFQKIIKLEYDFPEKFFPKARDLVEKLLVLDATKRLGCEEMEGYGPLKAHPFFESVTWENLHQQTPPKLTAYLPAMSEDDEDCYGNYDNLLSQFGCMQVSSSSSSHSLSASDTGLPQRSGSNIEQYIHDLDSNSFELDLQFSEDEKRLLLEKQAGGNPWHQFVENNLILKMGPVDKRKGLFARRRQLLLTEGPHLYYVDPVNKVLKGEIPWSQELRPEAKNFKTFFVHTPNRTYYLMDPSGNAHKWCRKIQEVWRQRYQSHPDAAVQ

[3] = tested on: LPS-stimulated human PBMCs; experiment: LPS-induced TNF-α production in human PBMCs; assay type: cell-based; settings: PBMC, read-out: IC50 on LPS-induced production of TNF-α
Summary of the method: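 Purchased human PBMCs (1 × 10⁶/well) in RPMI-1640 with 10% FBS and 2 mM L-glutamine were stimulated with LPS in the presence of test compound. TNF-α production was measured.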

[4] = tested on: LPS-induced RAW264.7 cells; experiment: Inflammatory mediators in LPS-induced RAW264.7 cells; assay type: cell-based, murine
Summary of the method: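 RAW264.7 cells in DMEM with 10% FBS at 37 °C and 5% CO₂ were given test compound (100, 30, 10 μM) with LPS (1 μg/mL). Cells were lysed after 3 h for SYBR Green RT-PCR (ΔΔCt). Supernatants were kept for TNF-α and IL-6 ELISA and NO measurement.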

[5] = tested on: RAW264.7 cells; experiment: Cytotoxicity on RAW264.7 cells; assay type: cell-based, murine; settings: 24 h, CCK8
[6] = tested on: RAW264.7 cells; experiment: cAMP and CREB phosphorylation in RAW264.7 cells; assay type: cell-based, murine; settings: for effect on arctigenin-induced phosphorylation of CREB: 10 μM with arctigenin 100 μM
Summary of the method: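 RAW264.7 cells were exposed to test compound for 15 min under LPS (1 μg/mL) induction, or at 100 μM alongside H89 (10 μM) and/or forskolin (10 μM). Lysates were BCA-normalised and run on 10% SDS-PAGE and nitrocellulose, probed overnight at 4 °C, and detected by chemiluminescence. Intracellular cAMP was measured in 0.1 M HCl lysates by direct ELISA. Mean ± SEM, n = 3.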

[7] = tested on: IMQ-induced murine psoriasis; experiment: IMQ-induced murine psoriatic skin lesions; assay type: in vivo, BALB/c mice
Summary of the method: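 Female BALB/c mice (6–8 weeks, 20–22 g), dorsal skin shaved, got 62.5 mg daily of […] IMQ cream topically for 7 days; groups (n = 7) were normal, IMQ only, and IMQ plus 5% test compound cream. PASI scored blind by 3 investigators. Read-outs: skin cAMP-specific PDE activity normalised to total protein, Ki-67 immunohistochemistry, serum Luminex 17-plex, skin RT-PCR (ΔΔCt), and skin-cell flow cytometry after collagenase IV digestion. Mean ± SEM.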

[8] = Arctigenin concentration in inflamed skin tissues; assay type: in vivo, mice; settings: topical application
[9] = tested on: PDE4; experiment: Enzymatic activity of cAMP-specific PDE4 in RAW264.7 cells; assay type: cell-based, murine; settings: RAW264.7 and LPS-stimulated RAW264.7 cells
[10] = cited from earlier work

PDE4D catalytic domain, sequence (Q08499 386-715 limits assumed): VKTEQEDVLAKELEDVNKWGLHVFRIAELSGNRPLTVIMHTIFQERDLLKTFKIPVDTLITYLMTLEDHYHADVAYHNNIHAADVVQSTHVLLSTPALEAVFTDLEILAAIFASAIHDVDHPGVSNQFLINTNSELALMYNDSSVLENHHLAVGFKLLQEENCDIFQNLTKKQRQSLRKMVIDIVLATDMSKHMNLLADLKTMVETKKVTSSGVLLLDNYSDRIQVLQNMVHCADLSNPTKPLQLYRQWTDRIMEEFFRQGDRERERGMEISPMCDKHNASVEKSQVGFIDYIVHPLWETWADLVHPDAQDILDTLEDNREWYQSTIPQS

With `COc1cc(C[C@H]2C(=O)OC[C@@H]2Cc2ccc(OC)c(OC)c2)ccc1O` [Arctigenin] the IC50 [1] was 3.76 ± 0.28 µM, the “inhibition on PDK1” value [2] was “negligible” and the IC50 [3] was 35.2 ± 6.01 µM. The “production of TNF-α and IL-6” value ([4]; 100, 30, and 10 μM, LPS 24 h, ELISA, dose-dependent) was “reduce the production of TNF-α and IL-6”, the “mRNA expression level of TNF-α and IL-6” value ([4]; LPS 3 h, RT-PCR) was “decreased the mRNA expression level” and the “iNOS and COX-2 mRNA” value ([4]; concentration-dependent) was “downregulated”. The cytotoxicity [5] was “not associated with the cytotoxicity”, the “phosphorylation of CREB” value ([6]; 15 min, western blot) was “led to the phosphorylation of CREB” and the “intracellular cAMP” value ([6]; 30 min, concentration-dependent) was “significant elevation of intracellular cAMP”. The “serum IL-10” value ([7]; Luminex assay) was “promote the secretion of IL-10”, the serum inflammatory cytokines ([7]; Luminex assay) was “reduce the production of inflammatory cytokines” and the “CCR6 and CXCR3 on CD45+ leukocytes” value ([7]; flow cytometry) was “suppressed the protein expression of CCR6 and CXCR3”. For the same compound, the “skin myeloid cells, macrophages, neutrophils, DCs” value ([7]; flow cytometry) was “decreased when treated with arctigenin”, the “skin-infiltrated leukocytes, APCs, T cells, γδT cells” value ([7]; flow cytometry) was “reduced upon arctigenin treatment” and the “expression of chemokines in inflamed skins” value ([7]; gene expression) was “suppress the expression of chemokines”. For the same compound, the “expression of inflammatory cytokines in inflamed tissues” value ([7]; mRNA level) was “extensively attenuated”, the “Ki-67 positive staining in the epidermis” value ([7]; topical 5% arctigenin cream) was “reduced” and the “activity of cAMP-specific PDEs in skins” value ([7]; topical 5% arctigenin cream) was “obviously reversed”. For the same compound, the “cumulative PASI scores” value ([7]; topical 5% arctigenin cream) was “decreased the cumulative PASI scores”, the “skin level of cAMP” value ([7]; topical 5% arctigenin cream) was “upregulate the skin level of cAMP” and the “splenomegaly (spleen index)” value ([7]; topical 5% arctigenin cream) was “ameliorate the concomitant splenomegaly”. For the same compound, the epidermal thickening ([7]; topical 5% arctigenin cream, H&E) was “dramatically improved the epidermal thickening”, the body weight loss ([7]; topical 5% arctigenin cream, daily) was “significantly reversed the body weight loss” and the “therapeutic effect, topical vs oral” value ([7]; topical 5% cream vs oral 100 mg/kg) was “better therapeutic effect”. The “phosphorylation of CREB in skins” value ([7]; western blot) was “promote the phosphorylation of CREB”, the “concentration in the inflamed skin tissues” value [8] was 29.67 ± 15.42 μg/g skin samples and the “enzymatic activity of PDE4 in cells” value [9] was “inhibit the enzymatic activity of PDE4 in the concentration-dependent manner”. The plasma concentration ([10]; oral administration, several animal species, ref [4], [35]) was “undetectable” and the “tissue accumulation in brain” value ([10]; ref [34]) was “lower than that in intestine, liver, kidney, lung, and heart”.
For `O=S(=O)(NCCNC/C=C/c1ccc(Br)cc1)c1cccc2cnccc12` [H89, reference compound], the “effect on arctigenin-induced phosphorylation of CREB” value ([6]; 15 min) was “obviously blocked the effects of arctigenin on phosphorylation of CREB”.
With `C=C[C@@]1(C)CC(=O)[C@]2(O)[C@@]3(C)[C@@H](O)CCC(C)(C)[C@@H]3[C@H](O)[C@H](OC(C)=O)[C@@]2(C)O1` [forskolin, reference compound] the “effect on arctigenin-induced phosphorylation of CREB” value ([6]; 15 min) was “further enhance the effects of arctigenin on promoting the phosphorylation of CREB”.
